# Published values collected from several papers.
Structure (SMILES),target or system,test,system,setting,endpoint,result
CCN(CC)CCCC(C)Nc1ccnc2cc(Cl)ccc12 (stereo not shown),Plasmodium falciparum,parasite growth,W2,"72 h, drug-resistant strain, blood stage",IC50,0.1 mg/L
Cc1sc(CNCCCNc2cc(=O)c3ccccc3[nH]2)c(I)c1C,Plasmodium falciparum,"parasite growth, SYBR Green",3D7,,EC50,0.339 µM
CC(C(=O)NCC1CCCCC1)c1cccc(C(OC(=O)NCC2CCCCC2)c2ccccc2)c1 (stereo not shown),L1210,cell growth or viability,,48 h,IC50,11 µM
CCCCCCCCCCOc1cc2c(O)c(C(=O)OCC)cnc2cc1OCC,Plasmodium falciparum,"parasite growth, SYBR Green",W2,blood stage,IC50,< 0.0057 µM
O=C1C(O)=C([C@H]2CC[C@H](c3ccc(Cl)cc3)CC2)C(=O)c2ccccc21,Plasmodium falciparum,"parasite growth, SYBR Green",3D7,,EC50,0.00045 µM
CCN(CC)CCCC(C)Nc1ccnc2cc(Cl)ccc12 (stereo not shown),Plasmodium falciparum,parasite growth,W2,"drug-resistant strain, blood stage",IC50,0.15 mg/L
c1csc(-c2nnc3sc(Cc4ccc5c(c4)CCCC5)nn23)c1,Plasmodium falciparum,"parasite growth, SYBR Green",3D7,72 h,EC50,> 12.5 µM
CO[C@H]1/C=C/O[C@@]2(C)Oc3c(C)c(O)c4c(O)c(c(/C=N/N5CCN(C)CC5)c(O)c4c3C2=O)NC(=O)/C(C)=C\C=C\[C@H](C)[C@H](O)[C@@H](C)[C@@H](O)[C@@H](C)[C@H](OC(C)=O)[C@@H]1C,Mycolicibacterium aurum,"microbial growth, agar dilution",,,MIC,0.78 mg/L
C[C@]12CC[C@H](O)C[C@@H]1CC[C@@H]1[C@@H]2CC[C@]2(C)[C@@H]([N+](=O)[O-])CC[C@@H]12,,6 Hz seizures,mouse,intraperitoneal,ED50,83 mg/kg
CC(C(=O)NOCc1ccccc1)c1cccc(C(OC(=O)NOCc2ccccc2)c2ccccc2)c1 (stereo not shown),FM3A,cell growth or viability,,48 h,IC50,11 µM
C[C@@]1(O)CC[C@@]2(C)[C@@H](CC[C@@H]3[C@@H]2CC[C@]2(C)[C@@H]([N+](=O)[O-])CC[C@@H]32)C1,,6 Hz seizures,mouse,intraperitoneal,ED50,8.8 mg/kg
CCOc1cccc(=O)c2c(C)n(Cc3ccc(Cl)cc3)c(C)c12,Plasmodium falciparum,"parasite growth, SYBR Green",3D7,,EC50,0.59 µM
CC(C(=O)N1CCCC1)c1cccc(C(OC(=O)N2CCCC2)c2ccccc2)c1 (stereo not shown),L1210,cell growth or viability,,48 h,IC50,41 µM
